Source: PubChem
CaV13 ICDI inh – Disruptors of the CACNA1D IQ motif to Ca2+-dependent inactivation inhibitor domain association, primary screening, Förster resonance energy transfer in intact living …; HEK cells, CFP/YFP FRET ICDI-IQ, plate reader, 10 min; percent FRET-ratio fall versus neutral wells; AID 743397; inhibition, % at 12.3 µM; 340,000 tested, 0.098% active;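 active = mean replicate inhibition of at least 30% and at least 1% of replicates passing that level; inconclusive = only one of the two criteria is met; inactive = neither criterion is met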
Hck-Nef inh – blocks Nef-activated human Hck kinase; inhibition, % at 20 µM; AID 463187; Recombinant Hck-YEEI plus Nef, Z-Lyte FRET kinase assay; 220,000 tested, 0.68% active; P08631;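 active = Hck-Nef kinase inhibition above about 50%, limit read from the data; inactive = inhibition below that limit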
Runt-CBFb FRET – Runt domain-CBFb interaction inhibition; AID 1496; Cerulean-Runt/Venus-CBFb FRET ratio 530/480, 1 h; inhibition, % at 20 µM; 220,000 tested, 0.46% active;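 active = inhibition over about 50% at 20 µM in the single-dose screen, limit read from the data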
Target sequence (Q01196 whole entry, looked up, the tested form may be a part): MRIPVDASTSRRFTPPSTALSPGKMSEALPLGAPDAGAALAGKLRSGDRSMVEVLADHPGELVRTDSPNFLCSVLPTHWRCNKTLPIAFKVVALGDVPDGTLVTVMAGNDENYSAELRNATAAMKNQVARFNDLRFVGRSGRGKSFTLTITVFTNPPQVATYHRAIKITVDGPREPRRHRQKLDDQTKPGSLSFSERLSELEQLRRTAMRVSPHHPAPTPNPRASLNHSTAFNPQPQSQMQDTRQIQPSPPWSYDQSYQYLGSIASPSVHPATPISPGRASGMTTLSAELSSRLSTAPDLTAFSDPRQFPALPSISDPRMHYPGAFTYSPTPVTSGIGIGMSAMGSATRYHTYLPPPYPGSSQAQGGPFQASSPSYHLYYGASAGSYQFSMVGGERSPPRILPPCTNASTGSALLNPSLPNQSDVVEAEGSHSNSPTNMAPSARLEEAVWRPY
Target sequence (Q13951 whole entry, looked up, the tested form may be a part): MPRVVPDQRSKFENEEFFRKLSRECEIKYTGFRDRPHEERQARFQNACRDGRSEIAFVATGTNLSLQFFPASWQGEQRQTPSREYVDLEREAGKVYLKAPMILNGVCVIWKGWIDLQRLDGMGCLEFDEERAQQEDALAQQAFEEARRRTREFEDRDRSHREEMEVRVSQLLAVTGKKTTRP
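Doses: 20 µM compound in 1% DMSO | Material: Cerulean-labeled Runt domain protein | Amount: Each fluorescent fusion protein 100 nM | Schedule: Two 1 h room-temperature incubations shielded from light | Measured by: FRET fluorescence | Evaluation: Loss of energy transfer signal | Controls: Unlabeled CBFb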
Runt-SMMHC FRET – Runt domain-CBFb-SMMHC interaction inhibition | inhibition, % at 20 µM | 220,000 tested, 0.74% active | AID 1434 | Q01196+Q13951 | Cerulean-Runt/Venus-CBFb-SMMHC FRET ratio 530/480, 1 h;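 active = mean inhibition across duplicate retests at 20 µM reaching about 50%, limit read from the data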;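 note: inhibitors lower the FRET ratio by blocking Runt binding to CBFb-SMMHC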
RanGTP-Imp inh – inhibitors of RanGTP-importin-beta interaction, primary screen, biochemical, FRET, CFP-Ran, YFP-importin-beta, homogeneous | cell-free CFP-Ran/YFP-importin-beta FRET ratio | inhibition, % (no concentration beside the values) | 300,000 tested, 1.1% active;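 active = more than half of the replicate wells show a fall in the fluorescence ratio signal beyond about 16%, limit read from the data, passing the limit was not always enough; inconclusive = exactly half of the replicate wells pass the set limit; inactive = fewer than half of replicates pass the limit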
Hck Nef conf – confirmation of Hck-Nef kinase inhibitors. shares compounds with Hck-Nef inh. Recombinant Hck-YEEI:Nef, Z-Lyte FRET kinase assay. calls only at 10 µM. 1,300 tested, 28% active;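 active = average inhibition of at least 50%, with Z-scores no higher than 3 in both the phospho-tyrosine peptide and fluorescence counterscreens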
Hits are given with their value; 0 = inactive; ? = inconclusive; - = no result given; + = active, no number. In the library only some 1.5% were active in any assay of this set; here they are far more common.

SMILES | CaV13 ICDI inh | Hck-Nef inh | Runt-CBFb FRET | Runt-SMMHC FRET | RanGTP-Imp inh | Hck Nef conf
CCCn1c(NC(=O)c2cccc(S(=O)(=O)N3CCCC3)c2)nc2ccccc21 | 0 | 52 | 0 | 0 | 0 | +
CCN1C(=O)N/C(=C/c2ccc(Sc3ccc(C)cc3)o2)C1=O | 0 | 0 | 0 | 0 | 22.7 | -
CCc1nn2c(=O)cc(COc3ccc(/C=C4\C(=N)N5N=C(C)SC5=NC4=O)cc3)nc2s1 | 0 | 75.3 | - | 0 | 0 | -
O=C(/C=C/c1ccco1)NC(=S)Nc1ccc(O)c(-c2nc3ccccc3s2)c1 | 0 | 0 | 0 | 0 | 0 | -
CCn1nc(C)c(NC(=O)/C=C/c2ccc(OC)c(COc3ccc(Cl)cc3Br)c2)c1C | 0 | 98.7 | 0 | 0 | 0 | 0
COc1ccc2nc(NC(=O)/C=C/c3ccc4c(c3)OCO4)sc2c1 | 0 | 0 | 0 | 0 | 0 | -
CC1=C(C#N)C(=O)NC(=O)/C1=C\c1ccc(-c2ccc(C)cc2[N+](=O)[O-])o1 | 0 | 99.8 | 0 | 0 | 0 | +
O=c1c2ccccc2nc(-c2ccccc2)n1Cc1ccco1 | 0 | 0 | 0 | 0 | 0 | -
COc1ccc(OC)c(Nc2cc3ccccc3c(=O)[nH]2)c1 | 0 | - | - | - | ? | -
COC(=O)c1cccc(C23CC4(C2)[C@H](CN(C)[C@@H]4c2ccccc2)C3c2ccc(C(F)(F)F)cc2)c1 (stereo partly specified) | 0 | 0 | 0 | 0 | 0 | -
O=C(CN1CCCCCC1)Nc1cccc([N+](=O)[O-])c1 | 0 | 0 | 0 | 0 | 0 | -
CN(C)/C=C1\C(=O)ON=C1c1ccccc1 | 0 | 0 | 0 | 0 | 0 | -
O=S(=O)(O)c1cccc(N=Nc2c(O)ccc3ccccc23)c1 | 0 | 85.3 | 0 | 0 | 0 | +
COC(=O)c1sc(NC(=O)/C=C/c2ccccc2Cl)nc1C | 0 | 66 | 0 | 0 | 0 | 0
CCOC(=O)C1CCN(c2nc3ccccc3nc2C(C#N)C(=O)OCCOC)CC1 (stereo unspecified) | - | 0 | 0 | 0 | ? | -
Cc1ccc(C2=NC(=O)/C(=C/c3cc(O)c(O)c(Br)c3)S2)cc1 | 0 | 50.1 | 0 | 0 | - | +
CCn1c(SCC(=O)Nc2ccc(-c3nc4ccc(C)cc4s3)cc2)nnc1-c1ccccc1 | - | 61.6 | 0 | 0 | 0 | +
CCOc1ccccc1C(=O)Nc1ccc2nc(N3CCN(c4ncccn4)CC3)cc(C)c2c1 | - | 64 | - | - | - | +
Cc1cccn2c(=O)c3cc(C#N)c(=O)n(-c4c(C)n(C)n(-c5ccccc5)c4=O)c3nc12 | 0 | 0 | 0 | 0 | 0 | -
CCCCCn1c(NC(=O)c2ccco2)c(S(=O)(=O)c2ccc(C)cc2)c2nc3ccccc3nc21 | - | 56.2 | 0 | 147.3 | 80.2 | -
Cc1cc(=O)oc2cc(NS(=O)(=O)c3ccccc3)ccc12 | 0 | 114 | 0 | 91 | 0 | -
Cc1cc(O)cc(C)c1Cl | 0 | - | - | - | 0 | -
Cc1cc(C(=O)N/N=C2\CC(=O)c3ccccc32)c(C)n1-c1ccc(F)cc1 | 0 | 53.2 | 0 | 0 | 0 | 0
CSc1nc2c(C)c(C)c(C)c(C)c2[nH]1 | 0 | 0 | 0 | 0 | 0 | -
CCOC(=O)c1c(NC(=O)c2cc(-c3ccc(Cl)s3)nc3ccccc23)sc(C(N)=O)c1C | 0 | 66.2 | 0 | 0 | 0 | 0
SMILES | CaV13 ICDI inh | Hck-Nef inh | Runt-CBFb FRET | Runt-SMMHC FRET | RanGTP-Imp inh | Hck Nef conf
O=C(O)c1ccc(-c2ccc(/C=C3\NC(=O)N(Cc4ccc(Cl)cc4)C3=O)o2)cc1Cl | 0 | 52.5 | 0 | 0 | 57.6 | 0
O=C(NNc1cc(N2CCOCC2)nc(N2CCOCC2)n1)c1ccc([N+](=O)[O-])cc1 | 0 | 0 | 0 | 0 | 63.5 | -
Cn1c(=O)[nH]c(=O)c2c1nc(Br)n2CCSc1ncccn1 | - | 0 | - | 0 | 0 | -
Cc1cc(C)c2c(=O)n(CC(=O)N3CCC(N4CCCCC4)CC3)sc2n1 | 0 | 0 | 0 | 64.4 | 0 | -
Cc1ccc(C(=O)CCC2CCCCC2=O)cc1 (stereo unspecified) | 0 | 0 | 0 | 0 | 0 | -
C=CCc1cccc(/C=N/NC(=O)C(C)Nc2ccc(C)cc2)c1O (stereo unspecified) | 0 | 0 | 0 | 0 | 0 | -
Cc1cc(NC(=O)c2ccc(S(=O)(=O)N3CCc4ccccc43)cc2)no1 | 0 | 52 | 0 | 0 | ? | 0
O=C(N/N=C/c1ccncc1)c1cccs1 | - | - | - | - | 0 | -
N=c1n(CCN2CCCC2)c2ccccc2n1CC(O)c1ccco1 (stereo unspecified) | 0 | 0 | 0 | 0 | 0 | -
COc1ccc([C@H]2CC(=O)C=C(c3ccc(-c4ccccc4)cc3)C2)cc1OC | 0 | - | - | - | - | -
Cc1ccc(S(=O)(=O)c2c(N)n(CCN3CCOCC3)c3nc4ccccc4nc23)cc1C | - | 0 | 0 | 0 | 0 | -
CC(C)C(C(=O)NCC1CCCO1)N(Cc1ccco1)C(=O)CNS(=O)(=O)c1ccccc1 (stereo unspecified) | 0 | 0 | 0 | 0 | 0 | -
CCN(CC)c1ccc2cc(/C(N)=N/NC(=O)c3cccs3)c(=O)oc2c1 | - | 0 | 0 | 0 | 158.8 | -
COc1ccc(C(=O)N/C(=C\c2ccccc2)C(=O)NC(CC(C)C)C(=O)O)cc1 (stereo unspecified) | 0 | 60 | 0 | 0 | ? | 0
N#Cc1c(NCCCO)nc(NCc2ccccc2)c2c1CCN(Cc1ccccc1)C2 | 32 | 0 | 0 | 0 | 89 | -
Cc1cc(NC(=O)CCN2CCC(C(N)=O)CC2)ccc1Br | 0 | 0 | 0 | 0 | 59 | -
Cc1cc(C2=NNC(=Nc3ccc(S(=O)(=O)N4CCOCC4)cc3)SC2)c(C)n1C | 0 | 62.7 | 0 | 0 | 0 | 0
COC(=O)c1sc(NC(=O)/C=C/c2ccc(C)cc2)nc1C | 0 | 0 | 0 | 0 | 0 | -
c1ccc(N2CCN(c3nc4ccccc4n4nnnc34)CC2)cc1 | 0 | 0 | 0 | 0 | 43.6 | -
O=C(CSCc1ccc(Cl)cc1)Nc1ccc(-c2nnc(-c3ccccc3)o2)cc1 | 0 | 91.1 | 0 | 0 | 0 | 0
O=C(Nc1cnn(Cc2ccc(F)cc2)c1)c1cnn2c(C(F)F)cc(-c3ccccc3)nc12 | 0 | 88.0 | 0 | 0 | 0 | 0
C=CCOC(=O)C1=C(C)NC(SCC(=O)NC(=O)OCC)=C(C#N)C1c1cccnc1 (stereo unspecified) | 0 | 50.2 | 0 | 0 | 0 | 0
O=C(NC(=O)c1ccccc1Cl)Nc1ccc(-c2cnco2)cc1 | 0 | 70 | 0 | 0 | 0 | 0
N#Cc1c(-c2ccco2)nc(SCC(=O)Nc2cccc(Cl)c2)[nH]c1=O | 0 | 56 | 0 | 0 | 0 | +
